# XBP1 UPR activ – adaptive UPR (XBP1) activation; CHO-XBP1 luciferase reporter, IRE1-XBP1 UPR activation, luminescence; percent of tunicamycin response, DMSO as zero; activation, % at 20 µM; 330,000 tested, 0.33% active;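 active means versus positive control, 20 µM dose yields 30% or more activation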;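 further: 100% = tunicamycin at 10 µg/mL and 0% = DMSO only wells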
#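 Assay system: CHO-XBP1 luciferase reporter cells; Schedule: 6 h treatment, 37 °C; Detection: glow luminescence from Steady-Glo reagent; Benchmarks: high control tunicamycin 10 µg/mL final, low control DMSO vehicle only.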
# TMEM16A inh – mouse TMEM16A channel inhibition, primary screen. 310,000 tested, 1.2% active. normalized B-score (activity score, 25-100; higher = stronger inhibition) at 10 µM. HEK293 TMEM16A/YFP iodide influx fluorescence, ionomycin;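 active means ratio plate-corrected score three or more library SD toward inhibition, starting fluorescence score within five deviations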;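 further: score derived from kinetic fluorescence span divided by baseline fluorescence per well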
# TMEM16A act – activators or potentiators of mouse TMEM16A chloride channel; 340,000 tested, 0.3% active; B-score at 10 µM; Q8BHY3; HEK293 TMEM16A/YFP-H148Q/I152L, iodide quench fluorescence; active compounds read low; AID 623877;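 active means fluorescence-ratio B-score plate-corrected deviation score at least 3 library SD below zero, with starting fluorescence score within 5 deviations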;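 further: channel opened by trigger with iodide after compound preincubation; score built on the fluorescence ratio of max minus min over baseline; more negative score means more quench and so TMEM16A activation or potentiation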
# CHOP inhibitor – inhibitors of CHOP induction in ER stress response | CHO-K1 CHOP-promoter luciferase, tunicamycin-induced, 15-18 h | inhibition, % at 10 µM | 220,000 tested, 3.8% active | AID 2732;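 active means compounds that reduced the stress-induced luciferase reporter signal by more than about 70% of percent inhibition, limit read from the data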;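 further: 0% = tunicamycin plus vehicle and 100% = wells without tunicamycin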
# CHOP UPR activ – apoptotic UPR (CHOP) activation; 330,000 tested, 0.34% active; CHO-CHOP luciferase reporter, luminescence; percent of tunicamycin response over DMSO baseline; activation, % at 10 µM;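 active means at 10 µM dose, activation of 40% or more, normalized to positive control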;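 further: 100% = tunicamycin at 10 µg/mL and 0% = DMSO alone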
#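 measured by = luciferase luminescence | assay system = CHO-CHOP cells, stable luciferase reporter of PERK-eIF2a-CHOP signalling | amount = 500 reporter cells seeded per well | timing = 6 h compound exposure at 37 °C after overnight seeding | controls = positive tunicamycin 10 µg/mL, negative DMSO alone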
# Hep lipid drop – hepatic lipid droplet formation modulation; AML12 mouse hepatocytes, oleate lipid droplets, BODIPY imaging; 240,000 tested, 0.4% active; inhibition, % at 6.5 µM;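 active means lipid droplet intensity inhibited by at least 50%, with more than 500 cells counted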
#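 Assay system: AML12 mouse liver cells | Compound dosing: One dose, 6.5 µM compound | Read-out basis: Droplet intensity reduction, % inhibition | Measured by: Fluorescence imaging, 20x objective, two fields per well | Schedule: Overnight treatment with compound plus oleate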
# TMEM16A reconf – re-confirmation of mouse TMEM16A chloride channel inhibitors. inhibition, % at 10 µM. HEK293 TMEM16A/YFP-H148Q, iodide quench fluorescence; ionomycin added to raise cell calcium. AID 652189. 2,300 tested, 39% active. shares compounds with TMEM16A inh;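 active means mean duplicate percent inhibition, scaled so buffer wells are 0 and the reference blocker 100, over three buffer SD above buffer mean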
# TMEM16A Ca cntr – alters calcium mobilization in TMEM16A HEK293 cells, counter-screen. AID 652231. 2,300 tested, 2% active. shares compounds with TMEM16A inh. calcium response (% of ionomycin), % at 10 µM. TMEM16A/YFP HEK293, Fluo4 calcium mobilization;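 active means duplicate-averaged calcium signal over 20% of the ionomycin maximum, relative to buffer baseline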;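 further: each well's signal is peak minus trough fluorescence divided by its pre-addition baseline; 0% = buffer wells and 100% = ionomycin wells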
# Parental YFP cnt – parental YFP-HEK293 iodide quench counter-screen activity | YFP ratio F(max-min)/F0 at 10 µM | shares compounds with TMEM16A inh | 2,300 tested, under 10 active | ionomycin;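 active means yellow fluorescent protein signal ratio exceeding the buffer control mean by over 5 SD of those controls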;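 further: ratio is mean of duplicate wells from kinetic YFP trace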
# ClC-1 inh – rat ClC-1 inhibition, TMEM16A specificity screen. ratio percent, % at 10 µM. shares compounds with TMEM16A inh. 2,300 tested, under 10 active. AID 652236. CHO ClC-1-YFP, iodide influx fluorescence quench; iodide control reads 0, buffer control 100;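 active means duplicate-mean ratio percent above the mean of iodide-only control wells, which defines zero, plus 5 of their SD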;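 further: higher percent means stronger block of ClC-1 iodide influx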
# Target sequence (P35524 whole entry, looked up): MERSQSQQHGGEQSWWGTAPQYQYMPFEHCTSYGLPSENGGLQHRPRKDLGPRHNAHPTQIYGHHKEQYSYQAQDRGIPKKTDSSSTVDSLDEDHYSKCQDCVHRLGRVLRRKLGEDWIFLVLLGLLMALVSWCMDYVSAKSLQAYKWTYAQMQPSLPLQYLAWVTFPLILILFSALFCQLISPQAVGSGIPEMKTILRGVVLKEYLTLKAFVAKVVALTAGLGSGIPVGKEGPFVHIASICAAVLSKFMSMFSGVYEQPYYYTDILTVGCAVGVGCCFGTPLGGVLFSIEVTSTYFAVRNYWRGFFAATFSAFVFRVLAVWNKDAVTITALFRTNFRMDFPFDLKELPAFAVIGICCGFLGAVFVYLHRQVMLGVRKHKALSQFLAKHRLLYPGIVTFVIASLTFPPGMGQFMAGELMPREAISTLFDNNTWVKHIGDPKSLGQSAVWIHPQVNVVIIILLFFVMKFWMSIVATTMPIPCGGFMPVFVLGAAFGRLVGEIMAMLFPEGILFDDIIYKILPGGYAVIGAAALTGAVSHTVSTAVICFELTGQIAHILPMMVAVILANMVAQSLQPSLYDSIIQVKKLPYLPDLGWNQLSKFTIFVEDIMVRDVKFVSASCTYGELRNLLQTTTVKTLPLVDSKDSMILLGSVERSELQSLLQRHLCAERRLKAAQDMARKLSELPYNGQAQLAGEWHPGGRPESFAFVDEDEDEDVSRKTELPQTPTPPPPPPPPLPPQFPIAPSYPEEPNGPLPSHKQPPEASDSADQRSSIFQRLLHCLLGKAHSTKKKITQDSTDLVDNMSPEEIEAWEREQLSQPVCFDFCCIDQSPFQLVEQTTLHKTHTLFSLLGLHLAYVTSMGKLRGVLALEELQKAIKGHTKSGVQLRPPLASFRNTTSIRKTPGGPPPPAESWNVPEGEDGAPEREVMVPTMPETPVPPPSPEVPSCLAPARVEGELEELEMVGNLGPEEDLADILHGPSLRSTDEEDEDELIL
# * marks the source's active call; other numbers are inactive results; i = inactive; nt = no result shown. In the library only some 4.2% were active in any assay of this set; here they are far more common.
SMILES,XBP1 UPR activ,TMEM16A inh,TMEM16A act,CHOP inhibitor,CHOP UPR activ,Hep lipid drop,TMEM16A reconf,TMEM16A Ca cntr,Parental YFP cnt,ClC-1 inh
COc1cc(Cl)ccc1OCc1cc(C(=O)NC2CCc3ccccc32)no1 (stereo not given),-2,i,i,nt,-1,-10,nt,nt,nt,nt
CSc1nc2c(c(=O)[nH]c(=O)n2C)n1CCCc1ccccc1,2,i,i,nt,-2,-39,nt,nt,nt,nt
Cc1ccc(CNCC(O)(c2ccccc2)c2ccc(F)cc2)cc1 (stereo not given),0,i,i,51,-3,nt,nt,nt,nt,nt
CN(c1ccccc1)S(=O)(=O)c1ccc(C(=O)Nc2ncccc2O)cc1,0,i,i,nt,0,nt,nt,nt,nt,nt
O=C(Nc1nnc(C(F)(F)F)s1)c1ccc(Br)s1,6,100*,i,65,4,-18,26%*,i,-0.93,-16
CSc1sc(C(=O)NN)c2c1C1(CCC2)SCCS1,-2,i,i,-1,-1,-28,nt,nt,nt,nt
Cc1cc(C)n(CCNC(=O)c2ccc3c(c2)OCO3)n1,-6,i,i,nt,2,-15,nt,nt,nt,nt
CCC(C)(CC(=O)Nc1nccs1)c1ccccc1 (stereo not given),-5,i,nt,nt,-1,nt,nt,nt,nt,nt
COc1ccc(NC(=O)c2csc(Cc3ccc(Cl)cc3)n2)cc1,0,100*,i,15,2,-10,i,i,-0.91,-4
CCCn1c(=O)c(C(=O)NNC(=O)c2ccccc2Cl)c(O)c2ccccc21,-3,100*,-4.6*,nt,0,-4,i,i,-0.95,-14
O=S(=O)(c1ccccc1Cl)N1CCCC1c1nc(-c2ccccc2Cl)no1 (stereo not given),-1,100*,i,30,0,nt,18%*,i,-1.1,-14
CCCOC(=O)c1ccc(-c2c(C)noc2-c2ccc(OC)cc2O)o1,-1,100*,i,93*,-2,-24,i,i,-1.2,-20
O=C(COc1ccc(Br)cc1)Nc1ccc(Cc2ccncc2)cc1,-8,100*,i,23,1,6,i,i,-1.2,-8
Cc1cccc(NC(=O)CSCC(=O)N(C)Cc2c(F)cccc2Cl)c1,-3,i,i,nt,0,nt,nt,nt,nt,nt
COc1ccc2[nH]cc(CCNS(=O)(=O)c3ccc(F)cc3)c2c1,-2,25*,i,16,0,7,i,i,-1,-8
Cc1cccc(/N=C/c2sc3ccccc3c2O)n1,2,i,i,14,1,27,i,i,-1.3,-8
O=C(Nc1ccc(Cc2ccncc2)cc1)c1ccc(Cl)c([N+](=O)[O-])c1,-3,i,i,20,-10,nt,nt,nt,nt,nt
Cc1nc2ccccn2c1-c1csc(NCc2ccco2)n1,-1,25*,i,nt,2,-3,i,i,-0.96,-8
O=S(=O)(Nc1nc2ccccc2nc1N1CCN(c2ccccc2)CC1)c1ccc(F)cc1,-3,i,i,49,1,14,32%*,i,-0.86,-14
Clc1c(Cl)c(Cl)c2n[nH]nc2c1Cl,1,100*,i,28,0,-6,44%*,i,-0.85,-16
CCOc1ccc(Cc2c(Cl)nc(SC)nc2N(C)C)cc1,-4,25*,i,-3,0,1,i,i,-1.3,-12
O=C1c2cccc3c(N4CCCCC4)ccc(c23)C(=O)N1CCO,9,i,i,-35,8,nt,i,i,-1.1,-50
Cc1noc(C)c1COc1cccc(C(=O)OCCOc2ccc(F)cc2)c1,3,100*,i,-10,-1,nt,i,i,-1,-12
COc1ccc(S(=O)(=O)N2CCCCCC2)cc1C(=O)Nc1ccc(C(=O)N(C)C)cc1,-1,nt,i,nt,0,nt,nt,nt,nt,nt
Cc1ccc(NC(=O)C(OC(=O)c2ccc(O)cc2)c2ccccc2)cc1Cl (stereo not given),-2,i,i,-6,-3,-18,nt,nt,nt,nt
SMILES,XBP1 UPR activ,TMEM16A inh,TMEM16A act,CHOP inhibitor,CHOP UPR activ,Hep lipid drop,TMEM16A reconf,TMEM16A Ca cntr,Parental YFP cnt,ClC-1 inh
CC(C)CC(NS(=O)(=O)OCC(Cl)(Cl)Cl)c1ccccc1 (stereo not given),5,100*,i,nt,-1,-11,56%*,i,-1.1,-3
CCC1Oc2ccc(C)cc2N(CC(=O)N(Cc2ccncc2)Cc2ccco2)C1=O (stereo not given),0,i,i,10,-1,-28,nt,nt,nt,nt
CC1(C(=O)N2CCC(CO)(Cc3cccc(C(F)(F)F)c3)CC2)CC1,0,i,i,nt,-1,3,nt,nt,nt,nt
CCCc1nc2nc(C)c(NS(=O)(=O)c3ccc([N+](=O)[O-])cc3)c(=O)n2[nH]1,-1,i,i,nt,1,-16,nt,nt,nt,nt
Cn1c(=O)c2c(nc(NCCCO)n2C/C=C/c2ccccc2)n(C)c1=O,-1,100*,i,22,1,-4,i,i,-1.1,-6
CN1C(=O)/C(=C/c2ccc(OC(=O)c3ccco3)cc2)SC1=S,-1,i,i,nt,5,-14,i,i,-1.2,-22
Clc1ccc(-c2n[nH]c3c2CCCC3)cc1,15,i,i,51,2,11,nt,nt,nt,nt
O=C(Nc1ccccc1Oc1ccsc1C(=O)O)c1ccccc1F,2,i,i,nt,-1,nt,nt,nt,nt,nt
Cc1nn(-c2ccc(Cl)cc2)c2[nH]c(CCl)cc(=O)c12,-2,100*,i,nt,0,-9,46%*,i,-1,-10
CN1/C(=C\C=C2/SC(=S)N(CC(=O)O)C2=O)C(C)(C)c2ccccc21,-1,i,i,14,-2,22,nt,nt,nt,nt
O=c1ccc(-c2ccccc2)nn1Cc1ccc(F)cc1,-3,i,i,nt,2,-1,nt,nt,nt,nt
COc1cc2c(C(=O)N3CCN(c4ccccc4)CC3)c(C)oc2cc1Br,-2,i,i,52,-2,nt,i,i,-1.2,-4

# High-throughput results (PubChem BioAssay)
